# proCasp7 act – counter-screen: procaspase-7 (human) activation. activation, % at 8.5 µM. recombinant procaspase-7, Ac-DEVD-pNA absorbance 405 nm; D23A/D198A/D206A triple mutant, cannot self-cleave; scale: DMSO 0, 5 µM enzyme 100. AID 463210. 330,000 tested, 0.093% active. P55210;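 active = percent activation above the screen-wide mean plus 3 SD, cut at about 25% in these data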
# Target sequence (P55210 whole entry D23A/D198A/D206A): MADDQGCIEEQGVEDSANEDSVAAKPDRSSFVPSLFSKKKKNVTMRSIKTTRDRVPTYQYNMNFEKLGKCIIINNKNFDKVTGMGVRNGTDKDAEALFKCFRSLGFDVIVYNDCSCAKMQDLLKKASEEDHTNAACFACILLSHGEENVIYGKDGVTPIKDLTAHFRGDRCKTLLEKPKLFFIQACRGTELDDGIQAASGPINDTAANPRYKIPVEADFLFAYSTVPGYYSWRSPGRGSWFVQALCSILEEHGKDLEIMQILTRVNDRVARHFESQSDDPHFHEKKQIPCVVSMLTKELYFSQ
#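 System: Uncleavable procaspase-7 mutant enzyme; Amount: 2 µM procaspase-7 mutant as dispensed; Schedule: 1 h compound preincubation, 2 h substrate cleavage, 25 °C; Measured by: 405 nm absorbance of p-nitroaniline; Evaluation: percent activation from buffer-corrected 0–120 min absorbance change; Control set: low DMSO alone, high DMSO plus 5 µM PC-7.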
# PolyA inh – inhibitors of polyadenylation in S. cerevisiae; activity score, % at 12 µM; 300,000 tested, 0.02% active; S. cerevisiae SKY197-pL101 polyadenylation reporter, beta-gal luminescence; efflux-impaired pdr1/pdr3 knockout yeast; score 100 = 6 SD above DMSO;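 active = lowest replicate activity score at least 50, where 100 means six control SD above control mean; inconclusive = lowest score under 50 but half or more replicates reach 50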;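 also: yeast exposed to compound for 9 h at 30 °C; higher score means more reporter readthrough which indicates perturbed polyadenylation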
# AHR activator – activators of human aryl hydrocarbon receptor; P35869; AHR-responsive luciferase reporter cells, luminescence; activation, % at 5 µM; 320,000 tested, 2.5% active; in the data active = activation above about 47%;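 also: 0% = vehicle wells and 100% = reference agonist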
# procasp3 activ – activates human procaspase-3. recombinant procaspase-3 D3A, Ac-DEVD-pNA absorbance 405 nm. 330,000 tested, 0.11% active. activation, % at 8.5 µM;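 active = activation above the mean of all tested compounds plus 3 SD, cut at about 21% in these data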;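 also: 0% = DMSO alone and 100% = DMSO wells spiked with extra 5 µM PC-3 D3A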
# Target sequence (P42574 whole entry D9A/D28A/D175A): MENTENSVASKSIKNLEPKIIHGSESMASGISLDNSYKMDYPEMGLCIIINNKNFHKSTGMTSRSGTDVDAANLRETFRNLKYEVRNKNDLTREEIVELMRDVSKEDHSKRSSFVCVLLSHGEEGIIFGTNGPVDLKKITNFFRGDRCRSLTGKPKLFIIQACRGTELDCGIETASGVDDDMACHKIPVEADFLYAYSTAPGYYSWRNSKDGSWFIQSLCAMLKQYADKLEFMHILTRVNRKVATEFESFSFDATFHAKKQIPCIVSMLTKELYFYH
#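 Assay system – Procaspase-3 D3A mutant · Benchmarks – DMSO low control, extra-enzyme high control · Technique – 405 nm absorbance of p-nitroaniline, reads at 0 and 120 min · Doses – 8.5 µM nominal · Measure – % activation between DMSO and enzyme-spiked controls · Also added – Ac-DEVD-pNA chromogenic peptide substrate · Schedule – 1 h compound preincubation, 2 h substrate hydrolysis at 25 °C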
# Numbers without * were called inactive; ? = inconclusive; nt = not tested or not shown. Most compounds without a hit are left out; they make up all but 2.6% or so of the library.
SMILES,proCasp7 act,PolyA inh,AHR activator,procasp3 activ
CCCCn1c(N)c(N(CC)C(=O)c2cccs2)c(=O)[nH]c1=O,10,nt,-1,4
C/C(=N\Nc1nc2ccccc2s1)c1cccs1,-12,-31,58*,-3
C=C(C)C(O)COc1c2occc2c(OC)c2ccc(=O)oc12 (stereo not given),11,nt,55*,-1
C=CCNC(=O)CN1C(=O)c2cccc3cccc1c23,1,9,8,-6
CCOc1ccc(CCNC(=O)CSc2nc3ncc(Cl)cc3[nH]2)cc1OCC,-5,-5,6,6
CCC(=O)Nc1nc2ccc3sc(C)nc3c2s1,2,-20,69*,6
Cc1csc(NC(=O)c2cc3c(s2)-c2ccccc2OC3)n1,-4,?,68*,-36
COc1ccc(Cl)cc1NC(=O)c1cc(-c2ccco2)on1,-3,4,10,-4
COc1ccc2c(c1)CCCC21SC(NC(C)=O)=NN1C(C)=O (stereo not given),7,0,2,-6
COC(=O)[C@H](Cc1ccccc1)[C@@H](C)OS(N)(=O)=O,-9,13,0,-2
CCc1ccc2nc3nc(C)cc(C)c3c(N)c2c1,-6,-2,68*,-7
COc1ccc(CNC(=O)c2c(C)nc3ccccn23)cc1,2,4,8,0
Cc1nc2cc3c(cc2c(C)c1C(=O)OC(C)C)OCO3,7,-21,64*,8
COC(=O)C(=Cc1ccccc1[N+](=O)[O-])C(=O)OC,0,-24,1,1
COC(=O)c1cc(OC)c(OC)cc1NCC(=O)Nc1ccc(OC)c(OC)c1,1,2,72*,-2
CC1CN(S(=O)(=O)c2ccc(F)cc2)C(C)N1C(=O)N1CCOCC1 (stereo not given),-4,-9,-1,-3
C/C(=N\NC(=O)c1cccc(S(=O)(=O)N2CCCC2)c1)c1ccc(F)cc1,6,1,5,-1
Cc1ccc(S(=O)(=O)CCC(=O)OCC(=O)N(Cc2ccccc2)C(C)C)cc1,9,-6,-1,-4
COc1cc(CNC2CCCCCC2)cc(OC)c1OC,1,12,-4,0
CN(Cc1nccn1C)C(=O)c1ccc(OC2CCN(CCc3ccccc3)CC2)cc1,10,2,-4,-10
NC(=O)CCCn1c(C(=O)c2ccc(Cl)cc2)c2ccc(C(F)(F)F)cc2[n+]1[O-],2,-6,61*,-9
CCCN(CC(=O)Nc1ccccc1OC)C(=O)c1ccc2[nH]c3c(c2c1)CC(C)CC3 (stereo not given),-11,nt,25,-3
CCOC(=O)C1CCN(C(=O)c2ccccc2CCc2ccccc2)CC1,1,15,1,6
O=C(/C=C/c1cccc(Cl)c1)Nc1ncccn1,-8,1,64*,2
CC1CC1c1ccc(/C=C(\C#N)C(=O)Nc2ccccc2Cl)o1 (stereo not given),-21,14,50*,-19
SMILES,proCasp7 act,PolyA inh,AHR activator,procasp3 activ
Cc1ccc(O)c(NC(=O)c2onc(C)c2Cl)c1,6,-5,72*,0
CN1CCN(C(=O)c2cc3ccccc3[nH]2)CC1,6,-11,18,9
Cc1ccc(/C=N/NC(=O)c2ccncc2)cc1,-8,1,7,-2
Cc1ccc(NC(=O)CSCC(=O)N(C)CC(=O)Nc2cccc(F)c2)cc1,0,6,2,2
COc1cc(OC)cc(C(=O)NCC(=O)NCc2ccccn2)c1,0,nt,9,13
Cc1[nH]c2ccccc2c1/C=N/NC(=O)CNC(=O)c1ccco1,4,-3,12,6
O=C(O)C1CC(c2ccccc2)=Nc2ccccc2S1 (stereo not given),-3,3,53*,0
Cc1[nH]nc(Nc2ccc(Br)cc2)c1[N+](=O)[O-],-4,-3,125*,-2
CC(C)=CCC/C(C)=C/CNC(=O)C[C@H]1C[C@H](C(=O)N2CCOCC2)[C@@]2(CCC3CCCC3)c3[nH]c4cc(-c5ccco5)ccc4c3CCN2C1=O,2,nt,nt,2
COc1ccc(C2C(C#N)=C(C)NC3=C2C(=O)c2ccccc23)cc1 (stereo not given),-5,-17,3,-2
O=[N+]([O-])c1ccc2nc(SCc3cn4ccccc4n3)[nH]c2c1,6,25,31,-5
Nc1[nH]nc2nc(N3CCCC3)nc(-c3ccccc3)c12,-1,-11,9,-2
COc1cc(C(=O)NCCC(=O)NC(C)CCc2ccccc2)cc(OC)c1OC (stereo not given),4,-3,4,1
O=C(CCCC1=NS(=O)(=O)c2ccccc2N1)N1CCN(c2ccc([N+](=O)[O-])cc2)CC1,-16,5,0,-17
Cc1ccc(-c2cnc(SCCNC(=O)c3ccco3)[nH]2)cc1,10,4,61*,-12
COc1ccc(OC)c2c1sc(=NC(=O)c1ccco1)n2C,-15,-5,51*,0
COCC(=O)Nc1c(C(=O)Nc2ccccc2OC)oc2ccccc12,-7,1,84*,4
COCCNC(=O)c1cc2c3ccccc3n(C)c2s1,-1,-13,49*,-9
O=[N+]([O-])c1ccc(O)c(/C=N/n2c(CO)nc3ccccc32)c1,-5,27,6,-8
O=C(NCC1CCCN1S(=O)(=O)c1cccs1)c1cccc([N+](=O)[O-])c1 (stereo not given),3,10,6,5
COc1ccc(/C(N)=N/OC(=O)c2cccc([N+](=O)[O-])c2C)cc1,5,7,54*,10
Cc1c(C(=O)Nc2nc3ccccc3[nH]2)oc2c(Cl)cccc12,-7,6,66*,-3
O=C(Nc1ccc(Cl)cc1)c1cncs1,9,11,68*,-9
Cc1cc(N)n2ncc(-c3ccc(Cl)cc3)c2n1,-1,-12,69*,-3
O=C1CC2(CCN(C(=O)c3cccc([N+](=O)[O-])c3)CC2)Oc2ccccc21,2,4,1,2
SMILES,proCasp7 act,PolyA inh,AHR activator,procasp3 activ
Oc1ccccc1-c1csc(-c2ccccc2)n1,-2,-35,69*,-1
CCOc1[nH]n(-c2ccccc2)c(=O)c1C=NCc1cccnc1,-3,9,59*,2
COc1ccc(-c2csc(/C=C/c3ccc4c(c3)OCO4)n2)cc1OC,-28,6,54*,-18
Cc1cc(C)cc(NC2=NC3(CCCCC3)N=C(N)N2)c1,0,1,56*,-1
O=C(O)CSCC(=O)N1N=C2/C(=C/c3ccccc3)CCCC2C1c1ccccc1 (stereo not given),-6,5,49*,-1
CC(=O)COc1cccc2ccc(/C=C/c3ccc(Br)s3)nc12,-1,-3,72*,-8
COc1ccc(-c2nc(-c3ccc(Br)o3)no2)cc1,6,5,18,12
Cc1c(OCC(=O)NCC(O)c2ccccc2)ccc2c(-c3ccccc3)cc(=O)oc12 (stereo not given),-2,1,-1,8
COc1ccc(N(CC(=O)Nc2ccc3c(c2)OCO3)S(=O)(=O)c2ccc(F)cc2)cc1,0,-6,67*,-10
COc1cccc(NC(=O)c2oc3ccccc3c2NC(=O)C2CC2)c1,3,-21,12,1
CC1=C(C(=O)OCC2CCCO2)C(c2ccsc2)C2=C(CCCC2=O)N1 (stereo not given),7,5,3,-2
S=C(Nc1ccc2c(c1)OCO2)Nc1ccc2c(c1)OCO2,-26,-17,68*,-14
Cc1c(C(=O)Nc2nonc2-c2ccc(F)cc2)oc2ccc(F)cc12,3,103*,33,4

# Screening results deposited in PubChem BioAssay by several laboratories.
